Measured values as given in ChEMBL document CHEMBL5058577, “EUbOPEN Chemogenomics Library 2 (Multiplex)” (2022).

Tested on: U2OS
Test: Multiplex assay against U2OS
Type: toxicity, cell-based
Conditions: human
How it was run: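 Per cents of healthy-nucleus cells form the tubulin, mitochondrial-mass and membrane-permeability phenotype values. Live cells were stained at seeding with Hoechst33342, BioTracker Green Microtubule Cytoskeleton Dye, MitoTracker Red and Annexin V Alexa Fluor 680. After compound addition they were imaged on a CQ1 microscope at 37°C and 5% CO2, and CellPathfinder machine-learning gating split them into Hoechst high-intensity objects or normal cells, normal cells into healthy, pyknosed or fragmented nuclei, and pyknosed cells into mitotic or apoptotic.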

[1] = 12 h, 1 µM, compound concentration 1 uM, replicate 1
[2] = 12 h, 1 µM, compound concentration 1 uM, replicate 2
[3] = 12 h, 10 µM, compound concentration 10 uM, replicate 1
[4] = 12 h, 10 µM, compound concentration 10 uM, replicate 2
[5] = 24 h, 1 µM, compound concentration 1 uM, replicate 1
[6] = 24 h, 1 µM, compound concentration 1 uM, replicate 2
[7] = 24 h, 10 µM, compound concentration 10 uM, replicate 1
[8] = 24 h, 10 µM, compound concentration 10 uM, replicate 2
[9] = 48 h, 1 µM, compound concentration 1 uM, replicate 1
[10] = 48 h, 1 µM, compound concentration 1 uM, replicate 2
[11] = 48 h, 10 µM, compound concentration 10 uM, replicate 1
[12] = 48 h, 10 µM, compound concentration 10 uM, replicate 2

## CCOc1c2c(c(OCC)c3ncccc13)CN(c1ccc(CS(=O)(=O)NC(=O)Cc3ccccc3OC)cc1C)C2=O
[1]
  Population Apoptotic (%): 64%
  Population Fragmented Nuclei (%): 22%
  Population Healthy Nuclei (%): 70%
  Population Hoechst High Intensity Objects (%): 2%
  Population Membrane Permeable-Phenotype (%): 7%
  Population Mitochondria Different-Phenotype (%): 3%
  Population Mitotic Cells (%): 35%
  Population Normal (%): 97%
  Population Pyknosed Nuclei (%): 7%
  Population Tubulin-Different-Phenotype (%): 2%
  Total Cell Count: 189
[2]
  Population Apoptotic (%): 100%
  Population Fragmented Nuclei (%): 13%
  Population Healthy Nuclei (%): 82%
  Population Hoechst High Intensity Objects (%): 1%
  Population Membrane Permeable-Phenotype (%): 9%
  Population Mitotic Cells (%): 0%
  Population Normal (%): 98%
  Population Pyknosed Nuclei (%): 4%
  Population Tubulin-Different-Phenotype (%): 6%
  Total Cell Count: 93
[3]
  Population Apoptotic (%): 81%
  Population Fragmented Nuclei (%): 30%
  Population Healthy Nuclei (%): 63%
  Population Hoechst High Intensity Objects (%): 2%
  Population Membrane Permeable-Phenotype (%): 5%
  Population Mitochondria Different-Phenotype (%): 3%
  Population Mitotic Cells (%): 18%
  Population Normal (%): 97%
  Population Pyknosed Nuclei (%): 6%
  Population Tubulin-Different-Phenotype (%): 2%
  Total Cell Count: 248
[4]
  Population Apoptotic (%): 80%
  Population Fragmented Nuclei (%): 21%
  Population Healthy Nuclei (%): 75%
  Population Membrane Permeable-Phenotype (%): 8%
  Population Mitochondria Different-Phenotype (%): 6%
  Population Mitotic Cells (%): 20%
  Population Pyknosed Nuclei (%): 3%
  Population Tubulin-Different-Phenotype (%): 3%
  Total Cell Count: 136
[5]
  Population Apoptotic (%): 80%
  Population Fragmented Nuclei (%): 21%
  Population Healthy Nuclei (%): 71%
  Population Hoechst High Intensity Objects (%): 3%
  Population Membrane Permeable-Phenotype (%): 4%
  Population Mitochondria Different-Phenotype (%): 0%
  Population Mitotic Cells (%): 20%
  Population Normal (%): 96%
  Population Pyknosed Nuclei (%): 6%
  Population Tubulin-Different-Phenotype (%): 1%
  Total Cell Count: 235
[6]
  Population Apoptotic (%): 100%
  Population Fragmented Nuclei (%): 19%
  Population Healthy Nuclei (%): 76%
  Population Hoechst High Intensity Objects (%): 1%
  Population Membrane Permeable-Phenotype (%): 7%
  Population Mitochondria Different-Phenotype (%): 4%
  Population Mitotic Cells (%): 0%
  Population Normal (%): 98%
  Population Pyknosed Nuclei (%): 4%
  Population Tubulin-Different-Phenotype (%): 4%
  Total Cell Count: 125
[7]
  Population Apoptotic (%): 76%
  Population Fragmented Nuclei (%): 27%
  Population Healthy Nuclei (%): 61%
  Population Hoechst High Intensity Objects (%): 3%
  Population Membrane Permeable-Phenotype (%): 6%
  Population Mitochondria Different-Phenotype (%): 2%
  Population Mitotic Cells (%): 23%
  Population Normal (%): 96%
  Population Pyknosed Nuclei (%): 10%
  Population Tubulin-Different-Phenotype (%): 1%
  Total Cell Count: 285
[8]
  Population Apoptotic (%): 100%
  Population Fragmented Nuclei (%): 17%
  Population Healthy Nuclei (%): 76%
  Population Hoechst High Intensity Objects (%): 0%
  Population Mitotic Cells (%): 0%
  Population Normal (%): 99%
  Population Pyknosed Nuclei (%): 5%
  Population Tubulin-Different-Phenotype (%): 5%
  Total Cell Count: 152
[9]
  Population Apoptotic (%): 85%
  Population Fragmented Nuclei (%): 19%
  Population Healthy Nuclei (%): 74%
  Population Hoechst High Intensity Objects (%): 2%
  Population Membrane Permeable-Phenotype (%): 3%
  Population Mitochondria Different-Phenotype (%): 1%
  Population Mitotic Cells (%): 15%
  Population Normal (%): 97%
  Population Pyknosed Nuclei (%): 5%
  Population Tubulin-Different-Phenotype (%): 2%
  Total Cell Count: 344
[10]
  Population Apoptotic (%): 100%
  Population Fragmented Nuclei (%): 17%
  Population Healthy Nuclei (%): 79%
  Population Hoechst High Intensity Objects (%): 4%
  Population Membrane Permeable-Phenotype (%): 7%
  Population Mitochondria Different-Phenotype (%): 3%
  Population Mitotic Cells (%): 0%
  Population Normal (%): 95%
  Population Pyknosed Nuclei (%): 2%
  Population Tubulin-Different-Phenotype (%): 5%
  Total Cell Count: 167
[11]
  Population Apoptotic (%): 91%
  Population Fragmented Nuclei (%): 19%
  Population Healthy Nuclei (%): 71%
  Population Hoechst High Intensity Objects (%): 2%
  Population Membrane Permeable-Phenotype (%): 5%
  Population Mitochondria Different-Phenotype (%): 1%
  Population Mitotic Cells (%): 8%
  Population Normal (%): 97%
  Population Pyknosed Nuclei (%): 9%
  Population Tubulin-Different-Phenotype (%): 2%
  Total Cell Count: 385
[12]
  Population Apoptotic (%): 100%
  Population Fragmented Nuclei (%): 18%
  Population Healthy Nuclei (%): 74%
  Population Membrane Permeable-Phenotype (%): 8%
  Population Mitochondria Different-Phenotype (%): 4%
  Population Mitotic Cells (%): 0%
  Population Pyknosed Nuclei (%): 6%
  Population Tubulin-Different-Phenotype (%): 3%
  Total Cell Count: 236
